Assay results published in PubChem BioAssay.
The source made the active and inactive calls.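 The calls were made as follows, unless noted: active = Her2 level under about 52% in both replicate screens, with viability over 70% of control (limit read from the data); inconclusive = Her2 under the limit in one screen only, or viability under 70%; inactive = Her2 level above the set limit.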

How the values were obtained:
[1] = Her2 expression decrease, cell viability multiplex – SKBR3 breast tumor cells, AlphaScreen, ATP viability, primary screen (AID 461); details: SKBR3 Her2 protein level, 18-24 h, measured here: SKBR3 viability, ATP luminescence, at 10 µM;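 as to Her2 level: lower value means less Her2 protein in the cells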;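 as to viability: percent of carrier control wells set as 100% viability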
[2] = molecular target: Receptor tyrosine-protein kinase erbB-2 (Homo sapiens) (UniProt P04626); assay: as above; details: 18-24 h, at 10 µM, stronger effect = lower value
[3] = reduced viability of SK-BR-3 breast cancer cells – cell-based, 24 h, human, pilot screen (AID 572;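 active = viability at or below 10% of carrier control in both of two separate runs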;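 also: compound exposure lasted between 18 and 24 h rather than exactly 24 h; 100% = carrier-treated control wells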); details: SK-BR-3 viability, CellTiter-Glo luminescence, at 10 µM, stronger effect = lower value
[4] = HUVEC growth inhibition – cell-based, human, primary screen (AID 575;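 active = viability at or below 30% in both replicate assays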;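 also: 100% = median of untreated cell wells with 0.1% DMSO on each plate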); details: HUVEC proliferation, CellTiter-Glo luminescence, 72 h; at 10 µM; stronger effect = lower value
Procedure, shortened: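 Assay system: primary human umbilical vein endothelial cells / Buffer or medium: endothelial basal medium with 2% FBS plus growth supplements / Compound dosing: one dose, 10 µM final, 0.1% DMSO / Timing: 72 h treatment at 37 °C / Signal: CTG luminescence / Benchmarks: 32 DMSO-only cell-control wells (high), 32 MePR drug-control wells (low) per plate / Plate: collagen-coated 384-well format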

[5] = MRP1 drug-resistance reversers in H69AR cells – cell-based, doxorubicin co-treatment, pilot screen (AID 601;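 active = viability loss from added drug above about 55%, and viability with drug at most 40%, in both replicates, limit read from the data, passing the limit was not always enough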); details: CellTiter-Glo, 72 h, at 10 µM; for differential viability (reversal): stronger effect = higher value
[6] = yeast transport mutant growth inhibition pilot in 384-well plates, post-Golgi transport modulator project (AID 636; in the data active = inhibition above about 31%); details: absorbance 615 nm, about 18 h, stronger effect = higher value
[7] = growth suppression of yeast trafficking mutant, preliminary HTS, modulators of trafficking downstream of Golgi apparatus project, 1536-format plate, OD 615 nm (AID 637; in the data active = inhibition above about 30%); details: yeast transport mutant growth, absorbance 615 nm, 18 h; stronger effect = higher value
[8] = H69AR cell proliferation blockers – human, duplicate replicates, primary screen (AID 580;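 active = viability at or under a set limit in both replicates, limit being median viability minus 3 SD, cut at about 48% in these data, passing the limit was not always enough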;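 also: 100% = mean luminescence of untreated wells and 0% = no signal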); details: H69AR lung tumor cells viability, ATP luminescence, 72 h; at 10 µM; stronger effect = lower value
[9] = H69AR cells + 2 uM doxorubicin, measured here: viability with 2 uM doxorubicin, stronger effect = lower value
[10] = H69AR cells, compound alone cytotoxicity

Sequence of Receptor tyrosine-protein kinase erbB-2 (Homo sapiens) (P04626 whole entry, looked up): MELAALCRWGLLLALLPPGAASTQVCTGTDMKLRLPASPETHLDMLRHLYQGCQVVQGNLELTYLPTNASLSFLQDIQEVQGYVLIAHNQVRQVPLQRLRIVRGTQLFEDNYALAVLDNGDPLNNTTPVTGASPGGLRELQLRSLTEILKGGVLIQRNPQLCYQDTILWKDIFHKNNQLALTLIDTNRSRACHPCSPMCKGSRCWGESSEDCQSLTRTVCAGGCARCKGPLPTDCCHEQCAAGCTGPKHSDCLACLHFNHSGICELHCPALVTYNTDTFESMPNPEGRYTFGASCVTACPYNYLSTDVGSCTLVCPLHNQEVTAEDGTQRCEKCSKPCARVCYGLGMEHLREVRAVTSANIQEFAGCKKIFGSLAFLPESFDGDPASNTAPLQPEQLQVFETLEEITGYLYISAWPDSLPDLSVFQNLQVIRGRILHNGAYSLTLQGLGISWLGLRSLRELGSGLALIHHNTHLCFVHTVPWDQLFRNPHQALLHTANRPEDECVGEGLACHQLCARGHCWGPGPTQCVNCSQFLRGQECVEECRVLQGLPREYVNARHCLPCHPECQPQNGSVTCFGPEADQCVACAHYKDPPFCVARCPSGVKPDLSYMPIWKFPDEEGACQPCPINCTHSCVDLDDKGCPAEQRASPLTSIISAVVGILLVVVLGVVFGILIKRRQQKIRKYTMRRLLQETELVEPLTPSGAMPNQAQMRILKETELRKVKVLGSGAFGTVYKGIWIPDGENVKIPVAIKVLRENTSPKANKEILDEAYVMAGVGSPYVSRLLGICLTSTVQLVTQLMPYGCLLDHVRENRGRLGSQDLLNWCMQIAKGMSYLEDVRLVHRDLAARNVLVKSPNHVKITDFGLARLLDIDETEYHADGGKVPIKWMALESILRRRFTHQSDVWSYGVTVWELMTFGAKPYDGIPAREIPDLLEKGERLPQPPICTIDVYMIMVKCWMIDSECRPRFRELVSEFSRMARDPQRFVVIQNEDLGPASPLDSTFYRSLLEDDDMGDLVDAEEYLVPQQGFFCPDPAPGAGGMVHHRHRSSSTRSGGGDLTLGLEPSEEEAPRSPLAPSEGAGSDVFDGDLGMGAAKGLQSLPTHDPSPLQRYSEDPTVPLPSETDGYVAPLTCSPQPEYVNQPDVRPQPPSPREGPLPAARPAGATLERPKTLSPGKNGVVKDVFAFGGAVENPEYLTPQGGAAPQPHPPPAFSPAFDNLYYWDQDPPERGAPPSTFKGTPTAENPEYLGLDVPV

| SMILES | viability [1] [%] | Her2 level [2] | viability [3] | viability [4] | differential viability (reversal) ([5]; H69AR cells + 2 uM doxorubicin) | viability [5, 9] [%] | viability [5, 10] [%] | inhibition [6] | inhibition [7] | viability [8] |
| --- | --- | --- | --- | --- | --- | --- | --- | --- | --- | --- |
| CCOC(=O)N1CCN(CCC(=O)c2ccc(Cl)cc2)CC1 | 106 | 89.5% (inactive) | 106% (inactive) | 86.4% (inactive) | -5.11% (inactive) | 17.9 | 12.8 | -2.99% (inactive) | -6.51% (inactive) |  |
| O=c1c2ccccc2nc(SCc2nnc(-c3ccccc3Br)o2)n1-c1ccccc1 | 77 | 95.5% (inactive) | 77% (inactive) |  | -3.29% (inactive) | 87.5 | 84.2 | -0.27% (inactive) | 3.77% (inactive) | 84.2% (inactive) |
| Cc1ccccc1OCC(O)CN (configuration not stated) | 74 | 90% (inactive) | 74% (inactive) | 15.3% (active) | -5.69% (inactive) | 25 | 19.3 | 3.64% (inactive) | -6.03% (inactive) |  |
| CCOC(=O)c1sc(Nc2nc3c(OC)cccc3s2)nc1C | 81.5 | 72% (inactive) | 81.5% (inactive) | 63.3% (inactive) | -7.45% (inactive) | 66.6 | 59.2 | 0.13% (inactive) | -4.76% (inactive) |  |
| CCOC(=O)c1sc2nc(N3CCCC3)c3c(c2c1N)CC(C)(C)OC3 | 75.5 | 80.5% (inactive) | 75.5% (inactive) | 58.8% (inactive) | -12.8% (inactive) | 65.9 | 53.1 | -7.92% (inactive) | -9.83% (inactive) |  |
| O=C(NC1CCCCC1)C(c1ccccc1)N(Cc1ccco1)C(=O)Cn1cnc2ccccc21 (configuration not stated) | 102 | 90% (inactive) | 102% (inactive) |  | 8.18% (inactive) | 70.1 | 78.3 | -5.33% (inactive) | -4.92% (inactive) | 78.3% (inactive) |
| CCOC(=O)c1cnn(-c2ncnc3c2cnn3Cc2ccccc2)c1N | 99.5 | 84.5% (inactive) | 99.5% (inactive) |  | -14.3% (inactive) | 31.5 | 17.2 | -5.33% (inactive) | -2.58% (inactive) | 17.2% (active) |
| O=C(O)CCc1cc(I)c(Oc2ccc(O)c(I)c2)c(I)c1 | 104 | 76.5% (inactive) | 104% (inactive) |  | 3.29% (inactive) | 98.8 | 102 |  |  | 102% (inactive) |
| CCOC(=O)C1=C(N)c2ccccc2CC1C(C)C (configuration not stated) | 85.5 | 78% (inactive) | 85.5% (inactive) |  | -4.15% (inactive) | 76.1 | 72 | -5.34% (inactive) | -1.9% (inactive) | 72% (inactive) |
| CC(C)Cn1c(N)c(C(=O)NCc2cccs2)c2nc3ccccc3nc21 | 77 | 101% (inactive) | 77% (inactive) |  | -5.04% (inactive) | 17.1 | 12 | 24.3% (inactive) | 12.1% (inactive) | 12% (active) |
| CCC(Sc1nc2n[nH]c(C)c2c(=N)n1-c1cc(Cl)ccc1C)C(=O)N1CCOCC1 (configuration not stated) | 92.5 | 96% (inactive) | 92.5% (inactive) | 71.2% (inactive) | 29.3% (inactive) | 17 | 46.3 | 2.37% (inactive) | -10% (inactive) |  |
| COc1cccc(-c2nnc3sc(C4CCCCC4)nn23)c1 | 83 | 53.5% (active) | 83% (inactive) |  | 29.9% (inactive) | 33.5 | 63.4 | -1.58% (inactive) | 11% (inactive) | 63.4% (inactive) |
| O=C(Nc1ccc(F)cc1)N(Cc1ccco1)Cc1cc2cc3c(cc2[nH]c1=O)OCO3 | 86.5 | 90.5% (inactive) | 86.5% (inactive) | 58.7% (inactive) | 35.4% (inactive) | 19.6 | 55 | -6.32% (inactive) | -12.8% (inactive) |  |
| CCOC(=O)c1cnc(-n2nc(C)cc2C)nc1Nc1ccc(N(C)C)cc1 | 102 | 75.5% (inactive) | 102% (inactive) |  | 11.6% (inactive) | 26.3 | 37.9 | -6.05% (inactive) | -1.13% (inactive) | 37.9% (active) |
| Cc1ccc(C)c(-c2nc3ccc(N)cc3[nH]2)c1 | 122 | 101% (inactive) | 122% (inactive) | 68.3% (inactive) | -15.6% (inactive) | 68.3 | 52.8 | -6.35% (inactive) | 5.67% (inactive) |  |
| Cc1ccc(NC(=O)c2oc3ccc(S(=O)(=O)N4CCOCC4)cc3c2C)cc1C | 91 | 83.5% (inactive) | 91% (inactive) | 51.6% (inactive) | -5.16% (inactive) | 48.6 | 43.4 | -5.26% (inactive) | 2.54% (inactive) |  |
| CCn1cc(C(=O)OCC(=O)OC2CC(C)CCC2C(C)C)c(=O)c2ccc(C)nc21 (configuration not stated) | 94.5 | 67.5% (inactive) | 94.5% (inactive) | 35.3% (inactive) | -1.67% (inactive) | 46.3 | 44.7 | 78.4% (active) | -1.45% (inactive) |  |
| Cc1nc2cc(N3CCCCC3)c(NC(=O)c3cccnc3)cc2c(=O)n1Cc1ccccc1 | 64 | 67.5% (inactive) | 64% (inactive) |  | 6.91% (inactive) | 22 | 28.9 | 2.11% (inactive) | -8.33% (inactive) | 28.9% (active) |
| Cc1ccc(C(C)C)c(OCc2nnc(SCC(=O)Nc3ncc(C)s3)n2C)c1 | 89.5 | 86% (inactive) | 89.5% (inactive) |  | 1.44% (inactive) | 39.7 | 41.1 | 0% (inactive) | -5.48% (inactive) | 41.1% (active) |
| O=C(CN1CCC(c2nc3ccccc3s2)CC1)NCc1cccs1 | 110 | 91% (inactive) | 110% (inactive) |  | -3.33% (inactive) | 88.6 | 85.3 | -0.8% (inactive) | 6.72% (inactive) | 85.3% (inactive) |
| O=S(=O)(Nc1ccc2c(c1)OCO2)c1ccc(Br)s1 | 92 | 79% (inactive) | 92% (inactive) |  | 0.44% (inactive) | 96.3 | 96.8 | -4.47% (inactive) | -10.7% (inactive) | 96.8% (inactive) |
| COc1ccc(C)cc1NC(=O)CCC(=O)Nc1ccc2nc(N3CCN(C)CC3)cc(C)c2c1 | 70.5 | 123% (inactive) | 70.5% (inactive) |  | 6.93% (inactive) | 86.2 | 93.2 | 3.95% (inactive) | -6.17% (inactive) | 93.2% (inactive) |
| CCn1c(SCc2nc(-c3cccs3)no2)nnc1-c1c[nH]c2ccccc12 | 99 | 65.5% (inactive) | 99% (inactive) |  | 4.39% (inactive) | 74.4 | 78.8 | -5.26% (inactive) | -5.67% (inactive) | 78.8% (inactive) |
| Cc1cc(O)c(-c2cc(C(=O)Nc3ccc(S(=O)(=O)N4CCOCC4)cc3)[nH]n2)cc1C | 120 | 41% (active) | 120% (inactive) |  | -21.6% (inactive) | 59.2 | 37.6 | -5.14% (inactive) | -5.08% (inactive) | 37.6% (active) |
| CCOc1ccc2nc(NC(=O)C(NS(=O)(=O)c3cccs3)C(C)C)sc2c1 (configuration not stated) | 116 | 68.5% (inactive) | 116% (inactive) |  | 11.7% (inactive) | 75 | 86.7 | 0% (inactive) | -1.9% (inactive) | 86.7% (inactive) |
| Nc1nc(N2CCN(C/C=C/c3ccccc3)CC2)nc2ccccc12 | 80.5 | 98.5% (inactive) | 80.5% (inactive) |  | 5.93% (inactive) | 86.1 | 92 | -5.07% (inactive) | -2.13% (inactive) | 92% (inactive) |
